Ends that are not written are not given here. * marks the point of attachment. Octanoyl = CCCCCCCC(=O)*

These results are taken from publication PMC3402649 (Peptides, 2012).

The test system of one assay is E. faecalis (ATCC 29212). As to the kind of experiment: Agar plate-based bactericidal assay. The note with it: range of ghrelin concentrations tested; data not shown. The class given is cell-based, Enterococcus faecalis.
A further assay relates to E. coli (ATCC 27325). As to the kind of experiment: Agar plate-based bactericidal assay. In kind it is cell-based, Escherichia coli. The gist of the method:
(§1)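 Bacteria were grown aerobically overnight in BHI broth at 37°C, washed twice in PBS and suspended at 10^5 cells/mL in 10 mM sodium phosphate, pH 6.8. Suspensions were exposed to the test peptide over a range of concentrations for 2 h at 37°C, aerobically. For salt sensitivity, NaCl was added at 0–150 mM, with 25 μg/ml test peptide or 1 μg/ml reference peptide. Samples were diluted in PBS, plated on BHI agar overnight at 37°C and counted for CFU. Survival is expressed as a percentage of untreated; mean ± SD of three independent experiments.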

Another assay has as its system E. coli. As to the kind of experiment: Measurement of zeta-potential of bacteria treated with peptide. Details: species or system Escherichia coli. The following applies: 5 and 20 μg peptide/10^5 bacterial cells, 10 mM NaPi, 20 min, 37°C. Summed up:
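Overnight E. coli cultures were washed in PBS and resuspended at 10^8 cells/mL in 10 mM sodium phosphate. Cells were added to phosphate buffer containing peptide to give 5 or 20 μg peptide per 10^5 cells, then incubated 20 min at 37°C. Zeta potential was read on a particle sizer/zetasizer, and the mean was computed by the Smoluchowski equation. Values are mean ± SD of three independent experiments.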

Assay [1] has as its system P. aeruginosa (ATCC 15692). As to the kind of experiment: Agar plate-based bactericidal assay. In kind it is cell-based, Pseudomonas aeruginosa. Summed up:
as §1

[2] abbreviates: LL37 1 μg/ml, 10 mM NaPi pH 6.8 with NaCl 0 to 150 mM, dose-dependent.
The mark [3] stands for this setting: physiological NaCl concentration (150 mM) in 10 mM NaPi pH 6.8, AG 25 μg/ml.

For “desacylated ghrelin (GSSFLSPEHQRVQQRKESKKPPAKLQPR; Ghrelin-28 non-acylated; UniProt Q9UBU3 24-51, looked up) [DAG]”, the “bactericidal effects (in words)” value with E. faecalis (ATCC 29212) is “neither AG nor DAG showed significant bactericidal effects”.

In the case of “LL37 (LLGDFFRKSKEKIGKEFKRIVQRIKDFLRNLVPRTES; Antibacterial peptide LL-37; UniProt P49913 134-170, looked up) [reference compound]”, the “effect of NaCl on bactericidal activity (in words)” value (in the assay with E. coli (ATCC 27325) (setting [2]); in assay [1] (setting [2])) was “attenuated” in each case. Further, the “effect on zeta-potential of E. coli (in words)” value in the assay with E. coli was “increased the zeta-potential of E. coli”.

As for “acylated ghrelin (GSS(Octanoyl)FLSPEHQRVQQRKESKKPPAKLQPR; UniProt Q9UBU3 24-51, looked up) [AG]”, the “effect of NaCl on bactericidal activity (in words)” value (in the assay with E. coli (ATCC 27325) (setting [3]); in assay [1] (setting [3])) was “decreased” each time. For the same substance, the “bactericidal effects (in words)” value in the assay on E. faecalis (ATCC 29212) is “neither AG nor DAG showed significant bactericidal effects”.
